# From PubChem BioAssay
# Only some compounds are listed: those with a hit (about 2.2% of all), similar ones and a draw of the others.
# Tn6 DDE FP – inhibitors of Tn6 peptide binding to fibrin DD(E), primary screen, biochemical, fluorescence polarization, human fibrin, Tn6 probe; Fibrin DD(E) TRITC-Tn6 fluorescence polarization displacement; inhibition, % at 8.3 µM; 370,000 compounds, 0.21% hits; AID 720509, 2013; Fibrinogen beta chain (Homo sapiens), P02675;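 active means inhibition above a per-campaign cutoff: mean of compounds within control limits plus 3 SD, cut at about 15% in these data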;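 further: 0% = median of all compound wells on the plate and 100% = blocking peptide control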
# MT1-MMP act inh – blockers of MT1-MMP proenzyme processing, primary screen, HT1080 RFP-PRO-GFP cells, GFP/RFP fluorescence; 360,000 compounds, 0.061% hits; AID 651647, 2012; GFP/RFP ratio fluorescence, overnight; percent of plate control window, DMSO zero; GFP/RFP ratio change, % at 20 µM; Matrix metalloproteinase-14 (Homo sapiens), P50281;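 active means GFP/RFP ratio change of at least 30% with cell ATP level not reduced by more than half and red fluorescence within 50% of control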
#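 Test system: HT1080 cells expressing an RFP-PRO-GFP fluorescent reporter construct / Compound dosing: single-point 20 µM compound, 1% DMSO / Schedule: cells overnight before dosing, compound overnight, 37 °C, 5% CO2 / Evaluation: GFP/RFP fluorescence ratio / Control set: DMSO and RFP-L50D-GFP cell wells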
# SKN-1 inh – suppressors of acrylamide-induced Pgst-4::GFP reporter in worms, primary screen, SKN-1 inhibitor project, whole organism, uHTS, GFP/RFP fluorescence ratio, strain VP596. 360,000 compounds, 0.49% hits. inhibition, % at 21.8 µM. C. elegans VP596 Pgst-4::GFP/RFP ratio, 24 h. AID 624304, 2012;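 active means interference check ratio from 0.5 to 1.5 plus GFP to RFP signal ratio inhibition reaching or exceeding a fixed threshold, cut at about 30% in these data, passing the limit was not always enough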
# Neddyl block – inhibitors of cullin neddylation, primary screen, biochemical, TR-FRET, uHTS, NAE and Ubc12; 360,000 compounds, 0.58% hits; AID 651699, 2012; calls only at 25 µM; in the data active means inhibition above about 36%
# proKLK7 act – proKLK7 zymogen activators, primary screen, biochemical, fluorescence intensity; Kallikrein-7 (Homo sapiens), P49862; purified proKLK7, EDANS-DABCYL substrate fluorescence; 100% is mature enzyme control, 0% vehicle; activation, % at 7 µM; 370,000 compounds, 0.9% hits;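 active means activation above the mean of all tested compounds plus 3 SD, computed per campaign excluding outliers beyond control limits, cut at about 13% in these data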
# Target sequence (P49862 whole entry, looked up): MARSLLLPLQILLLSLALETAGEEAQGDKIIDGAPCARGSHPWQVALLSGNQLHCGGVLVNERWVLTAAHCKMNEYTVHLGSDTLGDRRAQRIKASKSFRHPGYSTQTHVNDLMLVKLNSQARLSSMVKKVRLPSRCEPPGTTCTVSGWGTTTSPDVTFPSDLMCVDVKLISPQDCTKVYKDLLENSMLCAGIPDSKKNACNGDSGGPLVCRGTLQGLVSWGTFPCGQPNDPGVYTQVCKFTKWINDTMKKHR
# DDE Tn7 FP inh – inhibitors of Tn7 peptide binding to fibrin DD(E), primary screen, biochemical, fluorescence polarization, human fibrin, Tn7 probe; Fibrinogen beta chain (Homo sapiens), P02675; FP displacement of FITC-Tn7 peptide from fibrin DD(E); 0% = median of compound wells per plate; inhibition, % at 8.3 µM; 370,000 compounds, 0.13% hits; AID 720508, 2013;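 active means inhibition above the mean of compounds falling within the control limits plus 3 SD of them, cut at about 14% in these data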;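 further: 0% = plate median of compound wells and 100% = 10 µM Aha-Tn7 peptide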
#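 Assay system: Human fibrin DD(E) protein | Medium: Tris buffer with calcium and detergent, pH 7.8 | Reagent: 0.1 µM fluorescent Tn7 | Compound dosing: Single point at 8.3 µM | Times: 10 min preincubation, 3 h with tracer, room temperature | Detection: Fluorescence polarization of the labelled Tn7 tracer | Controls: Aha-Tn7 high control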
# proKLK7 act conf – proKLK7 zymogen activators, confirmation, biochemical, fluorescence intensity, triplicate | 3,200 compounds, 68% hits | purified proKLK7, EDANS-DABCYL substrate fluorescence; scaled: vehicle 0, mature enzyme 100 | shares compounds with proKLK7 act | AID 686949, 2013 | activation, % at 7 µM;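 active means activation, as change over the incubation, above the mean of all tested compounds plus 3 SD, cut at about 13% in these data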
# EDANS interfere – EDANS-DABCYL substrate optical interference, artefact control for kallikrein-7 zymogen activator project, biochemical, fluorescence intensity, high throughput; no enzyme, 4 h; solvent 0%, active enzyme control 100%; AID 686952, 2013; shares compounds with proKLK7 act; activation, % at 7 µM; 3,200 compounds, 80% hits;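 active means activation above the all-compound mean plus 3 SD, ignoring values outside control-based bounds, cut at about 4.8% in these data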;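 further: value is the 4 h activation minus the activation read at time zero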
# EDANS interf – counter-screen for kallikrein-7 activators: EDANS-DABCYL interference, dose response; shares compounds with proKLK7 act; EDANS-DABCYL peptide fluorescence interference, no enzyme; EC50, µM; 250 compounds, 20% hits; AID 720493;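 active means compounds that raise the fluorescence signal in this interference counterscreen, with EC50 at or below 10 µM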;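 further: intact quenched peptide substrate alone read at 355 nm excitation and 520 nm emission; signal is fluorescence gain from T0 to T4 after four hours at room temperature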
# * hit, by the source's call; i = inactive; nt = no result shown.
SMILES,Tn6 DDE FP,MT1-MMP act inh,SKN-1 inh,Neddyl block,proKLK7 act,DDE Tn7 FP inh,proKLK7 act conf,EDANS interfere,others
CC(C)(C)c1ccc(CN2N=Nc3ccccc3S2(=O)=O)cc1,-0.2,-6.5,0.2,i,20.6*,5.8,-0.1,1.5,
COC(=O)c1ccc(N2C(c3cc(OC)cc(OC)c3)=Cc3ccc(-c4ccc(C(N)=O)cc4)cc3C2CC(=O)C2CC2)cc1 (stereo not drawn),-8.4,-8.3,3.8,nt,40.4*,1.7,57.0*,23.1*,EDANS interf=>69.5
COc1ccc(CNC(=O)OCc2nccnc2C(=O)Nc2ccc(Br)cn2)cc1,2.3,4.5,-9.3,i,-0.2,-6.3,nt,nt,
COc1c2ccoc2nc2c(OC)c(OCC(O)C(C)(C)O)ccc12 (stereo not drawn),0.7,3.2,0.4,nt,21.8*,5.1,40.8*,38.9*,
Cc1ccc(S(=O)(=O)n2nc(-c3cccnc3)nc2N)cc1,-3.0,2.8,-17.6,i,-0.4,-3.5,nt,nt,
Cc1cccn2c(=O)c3cc(C(=O)NC4CCCC4)c(=N)n(CCCN4CCOCC4)c3nc12,-1.7,-5.2,12.8,nt,34.7*,-1.8,9.1,12.2*,
CC(=O)c1c(C)nc2nonc2c1N,-6.3,0.8,1.3,i,15.8*,-0.8,32.8*,37.8*,
COc1ccc(Cl)cc1C(=O)Nc1nc2ccccc2[nH]1,8.5,0.4,7.4,i,27.2*,9.7,-3.2,-14.7,
COc1ccc(S(=O)(=O)Nc2c(C(=O)O)[nH]c3ccc(OC)cc23)cc1,5.5,2.3,2.4,nt,1.0,-1.0,nt,nt,
COc1ccc(F)cc1-c1cc(C(=O)Nc2ccc(NC(C)=O)cc2)[nH]n1,-4.7,3.3,9.5,i,0.4,-2.0,nt,nt,
CCOC(=O)C1(C(=O)OCC)NC(=O)CC1CC (stereo not drawn),-3.7,0.9,-3.3,i,0.1,0.2,nt,nt,
O=C(Nc1ccccc1F)c1cc2c(s1)-c1ccccc1S(=O)(=O)C2,6.1,1.1,-2.7,nt,89.1*,3.3,60.0*,93.0*,
CC(=O)Nc1nc2ncccn2c1-c1ccc(F)c(F)c1,3.7,nt,nt,nt,20.8*,3.8,27.0*,25.7*,
O=C(Nc1ccc(Cl)c([N+](=O)[O-])c1)c1ccncc1,3.0,7.2,-12.6,i,0.2,9.9,nt,nt,
Cc1nn(C)cc1CN(C)Cc1ccc(OCC(O)CN2CCCCC2)cc1 (stereo not drawn),5.6,-3.9,-11.6,i,0.4,3.3,nt,nt,
CC(=O)Nc1ccc(C2Nc3ccccc3C(=O)N2C2CCCCC2)cc1 (stereo not drawn),9.8,2.2,-17.5,nt,12.8*,3.5,30.2*,25.7*,EDANS interf=i
CC(=O)Nc1ccc(NC(=O)c2cc(=O)c3ccccc3o2)cc1,-4.2,-6.3,20.9,i,0.9,-10.6,nt,nt,
CCOC(=O)COc1ccc2c3c(c(=O)oc2c1)CCCC3,1.7,-2.9,-6.6,i,3.2,-1.7,nt,nt,
Cc1nc(NC(=O)C2CCCCC2C(=O)O)sc1C (stereo not drawn),1.4,-1.5,8.5,i,0.3,-4.1,nt,nt,
